According to ChEMBL document CHEMBL5058577, “EUbOPEN Chemogenomics Library 2 (Multiplex)” (2022):

Tested on: Fibroblast
Experiment: Multiplex assay against human fibroblast
Format: toxicity, cell-based
Method in brief: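 Live cells were stained at seeding with Hoechst33342, BioTracker Green Microtubule Cytoskeleton Dye, MitoTracker Red and Annexin V Alexa Fluor 680. Following compound addition, they were imaged on a CQ1 microscope at 37°C and 5% CO2 and gated by CellPathfinder machine learning into Hoechst high-intensity objects or normal cells, with normal cells split into healthy, pyknosed or fragmented nuclei and pyknosed cells into mitotic or apoptotic. Tubulin, mitochondrial-mass and membrane-permeability phenotypes are per cents of healthy-nucleus cells.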

[1] = 12 h, 1 µM, compound concentration 1 uM, replicate 1
[2] = 12 h, 1 µM, compound concentration 1 uM, replicate 2
[3] = 12 h, 10 µM, compound concentration 10 uM, replicate 1
[4] = 12 h, 10 µM, compound concentration 10 uM, replicate 2
[5] = 24 h, 1 µM, compound concentration 1 uM, replicate 1
[6] = 24 h, 1 µM, compound concentration 1 uM, replicate 2
[7] = 24 h, 10 µM, compound concentration 10 uM, replicate 1
[8] = 24 h, 10 µM, compound concentration 10 uM, replicate 2
[9] = 48 h, 1 µM, compound concentration 1 uM, replicate 1
[10] = 48 h, 1 µM, compound concentration 1 uM, replicate 2
[11] = 48 h, 10 µM, compound concentration 10 uM, replicate 1
[12] = 48 h, 10 µM, compound concentration 10 uM, replicate 2

With `O=C(NCCO)c1cccc(-c2cc(Nc3ccc(OC(F)(F)F)cc3)ncn2)c1` the “Population Apoptotic (%)” value [1] was 46%, the “Population Fragmented Nuclei (%)” value [1] was 16% and the “Population Healthy Nuclei (%)” value [1] was 60%. The “Population Hoechst High Intensity Objects (%)” value [1] was 3%, the “Population Membrane Permeable-Phenotype (%)” value [1] was 1% and the “Population Mitochondria Different-Phenotype (%)” value [1] was 6%. The “Population Mitotic Cells (%)” value [1] was 53%, the “Population Normal (%)” value [1] was 96% and the “Population Pyknosed Nuclei (%)” value [1] was 24%. The “Population Tubulin-Different-Phenotype (%)” value [1] was 33%, the “Total Cell Count” value [1] was 130 and the “Population Apoptotic (%)” value [2] was 38%. For the same compound, the “Population Fragmented Nuclei (%)” value [2] was 29%, the “Population Healthy Nuclei (%)” value [2] was 46% and the “Population Hoechst High Intensity Objects (%)” value [2] was 4%. For the same compound, the “Population Membrane Permeable-Phenotype (%)” value [2] was 10%, the “Population Mitochondria Different-Phenotype (%)” value [2] was 8% and the “Population Mitotic Cells (%)” value [2] was 61%. The “Population Normal (%)” value [2] was 95%, the “Population Pyknosed Nuclei (%)” value [2] was 23% and the “Population Tubulin-Different-Phenotype (%)” value [2] was 46%. The “Total Cell Count” value [2] was 149, the “Population Apoptotic (%)” value [3] was 37% and the “Population Fragmented Nuclei (%)” value [3] was 17%. The “Population Healthy Nuclei (%)” value [3] was 59%, the “Population Hoechst High Intensity Objects (%)” value [3] was 5% and the “Population Membrane Permeable-Phenotype (%)” value [3] was 0%. The “Population Mitochondria Different-Phenotype (%)” value [3] was 13%, the “Population Mitotic Cells (%)” value [3] was 62% and the “Population Normal (%)” value [3] was 94%. The “Population Pyknosed Nuclei (%)” value [3] was 22%, the “Population Tubulin-Different-Phenotype (%)” value [3] was 54% and the “Total Cell Count” value [3] was 185. For the same compound, the “Population Apoptotic (%)” value [4] was 40%, the “Population Fragmented Nuclei (%)” value [4] was 22% and the “Population Healthy Nuclei (%)” value [4] was 36%. For the same compound, the “Population Hoechst High Intensity Objects (%)” value [4] was 10%, the “Population Membrane Permeable-Phenotype (%)” value [4] was 11% and the “Population Mitochondria Different-Phenotype (%)” value [4] was 11%. The “Population Mitotic Cells (%)” value [4] was 59%, the “Population Normal (%)” value [4] was 89% and the “Population Pyknosed Nuclei (%)” value [4] was 40%. For the same compound, the “Population Tubulin-Different-Phenotype (%)” value [4] was 79%, the “Total Cell Count” value [4] was 192 and the “Population Apoptotic (%)” value [5] was 56%. The “Population Fragmented Nuclei (%)” value [5] was 16%, the “Population Healthy Nuclei (%)” value [5] was 60% and the “Population Hoechst High Intensity Objects (%)” value [5] was 1%. For the same compound, the “Population Membrane Permeable-Phenotype (%)” value [5] was 2%, the “Population Mitochondria Different-Phenotype (%)” value [5] was 4% and the “Population Mitotic Cells (%)” value [5] was 43%. The “Population Normal (%)” value [5] was 98%, the “Population Pyknosed Nuclei (%)” value [5] was 22% and the “Population Tubulin-Different-Phenotype (%)” value [5] was 33%. The “Total Cell Count” value [5] was 135, the “Population Apoptotic (%)” value [6] was 52% and the “Population Fragmented Nuclei (%)” value [6] was 24%. The “Population Healthy Nuclei (%)” value [6] was 50%, the “Population Hoechst High Intensity Objects (%)” value [6] was 2% and the “Population Membrane Permeable-Phenotype (%)” value [6] was 5%. For the same compound, the “Population Mitochondria Different-Phenotype (%)” value [6] was 5%, the “Population Mitotic Cells (%)” value [6] was 47% and the “Population Normal (%)” value [6] was 97%. For the same compound, the “Population Pyknosed Nuclei (%)” value [6] was 25%, the “Population Tubulin-Different-Phenotype (%)” value [6] was 42% and the “Total Cell Count” value [6] was 139. For the same compound, the “Population Apoptotic (%)” value [7] was 50%, the “Population Fragmented Nuclei (%)” value [7] was 14% and the “Population Healthy Nuclei (%)” value [7] was 61%. The “Population Hoechst High Intensity Objects (%)” value [7] was 11%, the “Population Membrane Permeable-Phenotype (%)” value [7] was 1% and the “Population Mitochondria Different-Phenotype (%)” value [7] was 21%. The “Population Mitotic Cells (%)” value [7] was 50%, the “Population Normal (%)” value [7] was 88% and the “Population Pyknosed Nuclei (%)” value [7] was 24%. For the same compound, the “Population Tubulin-Different-Phenotype (%)” value [7] was 53%, the “Total Cell Count” value [7] was 175 and the “Population Apoptotic (%)” value [8] was 41%. The “Population Fragmented Nuclei (%)” value [8] was 30%, the “Population Healthy Nuclei (%)” value [8] was 36% and the “Population Hoechst High Intensity Objects (%)” value [8] was 7%. For the same compound, the “Population Membrane Permeable-Phenotype (%)” value [8] was 10%, the “Population Mitochondria Different-Phenotype (%)” value [8] was 25% and the “Population Mitotic Cells (%)” value [8] was 58%. For the same compound, the “Population Normal (%)” value [8] was 92%, the “Population Pyknosed Nuclei (%)” value [8] was 32% and the “Population Tubulin-Different-Phenotype (%)” value [8] was 84%. The “Total Cell Count” value [8] was 187, the “Population Apoptotic (%)” value [9] was 82% and the “Population Fragmented Nuclei (%)” value [9] was 21%. For the same compound, the “Population Healthy Nuclei (%)” value [9] was 65%, the “Population Hoechst High Intensity Objects (%)” value [9] was 1% and the “Population Membrane Permeable-Phenotype (%)” value [9] was 3%. For the same compound, the “Population Mitochondria Different-Phenotype (%)” value [9] was 1%, the “Population Mitotic Cells (%)” value [9] was 17% and the “Population Normal (%)” value [9] was 98%. The “Population Pyknosed Nuclei (%)” value [9] was 13%, the “Population Tubulin-Different-Phenotype (%)” value [9] was 28% and the “Total Cell Count” value [9] was 130. For the same compound, the “Population Apoptotic (%)” value [10] was 45%, the “Population Fragmented Nuclei (%)” value [10] was 31% and the “Population Healthy Nuclei (%)” value [10] was 53%. The “Population Membrane Permeable-Phenotype (%)” value [10] was 6%, the “Population Mitochondria Different-Phenotype (%)” value [10] was 4% and the “Population Mitotic Cells (%)” value [10] was 54%. For the same compound, the “Population Pyknosed Nuclei (%)” value [10] was 14%, the “Population Tubulin-Different-Phenotype (%)” value [10] was 38% and the “Total Cell Count” value [10] was 156. For the same compound, the “Population Apoptotic (%)” value [11] was 70%, the “Population Fragmented Nuclei (%)” value [11] was 35% and the “Population Healthy Nuclei (%)” value [11] was 51%. For the same compound, the “Population Hoechst High Intensity Objects (%)” value [11] was 13%, the “Population Membrane Permeable-Phenotype (%)” value [11] was 0% and the “Population Mitochondria Different-Phenotype (%)” value [11] was 26%. The “Population Mitotic Cells (%)” value [11] was 30%, the “Population Normal (%)” value [11] was 86% and the “Population Pyknosed Nuclei (%)” value [11] was 13%. The “Population Tubulin-Different-Phenotype (%)” value [11] was 64%, the “Total Cell Count” value [11] was 170 and the “Population Apoptotic (%)” value [12] was 76%. The “Population Fragmented Nuclei (%)” value [12] was 40%, the “Population Healthy Nuclei (%)” value [12] was 47% and the “Population Hoechst High Intensity Objects (%)” value [12] was 6%. For the same compound, the “Population Membrane Permeable-Phenotype (%)” value [12] was 13%, the “Population Mitochondria Different-Phenotype (%)” value [12] was 19% and the “Population Mitotic Cells (%)” value [12] was 23%. The “Population Normal (%)” value [12] was 93%, the “Population Pyknosed Nuclei (%)” value [12] was 11% and the “Population Tubulin-Different-Phenotype (%)” value [12] was 86%. For the same compound, the “Total Cell Count” value [12] was 198.
